Calls of active or inactive are those of the source. No cut-off for these calls is given here.
Legend:
[1] = molecular target: Norepinephrine transporter (Rattus norvegicus, UniProt Q9WTR4); assay: Inhibition of uptake of tritiated norepinephrine (NE) into rat brain synaptosomes; assay type: functional, subcellular
[2] = molecular target: Sodium-dependent serotonin transporter (Rattus norvegicus, UniProt P31652); assay: Inhibition of uptake of [14C]-labelled serotonin (5-HT) into rat brain synaptosomes
Sequence of Sodium-dependent serotonin transporter (P31652 whole entry): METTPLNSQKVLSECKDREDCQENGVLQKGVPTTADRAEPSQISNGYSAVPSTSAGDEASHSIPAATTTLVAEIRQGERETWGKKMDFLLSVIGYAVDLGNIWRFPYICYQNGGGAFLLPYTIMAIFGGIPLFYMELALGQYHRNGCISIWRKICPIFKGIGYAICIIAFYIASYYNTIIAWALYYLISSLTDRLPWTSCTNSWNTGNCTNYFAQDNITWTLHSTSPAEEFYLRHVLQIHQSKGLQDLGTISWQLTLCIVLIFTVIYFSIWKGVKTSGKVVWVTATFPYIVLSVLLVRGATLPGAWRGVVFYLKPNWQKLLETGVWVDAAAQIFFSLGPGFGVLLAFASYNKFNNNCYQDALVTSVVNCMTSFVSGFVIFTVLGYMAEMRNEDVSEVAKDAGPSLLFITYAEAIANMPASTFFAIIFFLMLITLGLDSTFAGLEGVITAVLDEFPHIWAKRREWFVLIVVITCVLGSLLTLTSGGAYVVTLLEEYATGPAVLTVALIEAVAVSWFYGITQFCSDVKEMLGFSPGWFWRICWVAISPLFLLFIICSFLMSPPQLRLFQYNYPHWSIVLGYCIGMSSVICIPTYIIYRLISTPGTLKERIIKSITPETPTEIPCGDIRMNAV

[3] = molecular target: T1, Adrenergic receptor beta (Rattus norvegicus) (UniProt P18090+P10608+P26255)
[4] = molecular target: T2, Serotonin 2 (5-HT2) receptor (Rattus norvegicus) (UniProt P30994+P08909+P14842)
T2 sequence (P08909 whole entry, looked up): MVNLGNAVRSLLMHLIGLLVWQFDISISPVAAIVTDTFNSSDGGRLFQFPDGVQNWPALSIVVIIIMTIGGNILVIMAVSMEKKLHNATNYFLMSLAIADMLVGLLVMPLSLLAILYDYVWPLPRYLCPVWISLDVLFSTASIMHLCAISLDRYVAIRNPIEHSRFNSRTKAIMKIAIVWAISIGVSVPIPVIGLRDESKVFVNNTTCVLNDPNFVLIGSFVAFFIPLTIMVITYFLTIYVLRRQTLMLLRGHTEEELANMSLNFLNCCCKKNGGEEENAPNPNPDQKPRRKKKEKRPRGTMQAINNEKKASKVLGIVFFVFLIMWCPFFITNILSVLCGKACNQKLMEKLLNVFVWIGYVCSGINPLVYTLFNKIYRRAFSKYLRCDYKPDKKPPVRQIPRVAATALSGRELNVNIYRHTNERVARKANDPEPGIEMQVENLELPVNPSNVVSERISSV
T2 sequence (P14842 whole entry, looked up): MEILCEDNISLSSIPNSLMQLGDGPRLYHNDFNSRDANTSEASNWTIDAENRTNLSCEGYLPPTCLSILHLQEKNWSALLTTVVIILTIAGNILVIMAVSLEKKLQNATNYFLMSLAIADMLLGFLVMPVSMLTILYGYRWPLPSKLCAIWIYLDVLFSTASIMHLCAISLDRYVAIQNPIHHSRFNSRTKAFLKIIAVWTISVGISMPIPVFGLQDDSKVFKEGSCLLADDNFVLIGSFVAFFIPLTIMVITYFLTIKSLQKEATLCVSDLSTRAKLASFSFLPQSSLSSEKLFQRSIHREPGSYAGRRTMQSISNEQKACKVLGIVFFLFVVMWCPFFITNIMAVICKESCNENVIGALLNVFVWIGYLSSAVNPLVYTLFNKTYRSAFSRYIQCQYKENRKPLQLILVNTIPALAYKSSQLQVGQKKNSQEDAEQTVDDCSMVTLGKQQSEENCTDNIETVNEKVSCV
T2 sequence (P30994 whole entry, looked up): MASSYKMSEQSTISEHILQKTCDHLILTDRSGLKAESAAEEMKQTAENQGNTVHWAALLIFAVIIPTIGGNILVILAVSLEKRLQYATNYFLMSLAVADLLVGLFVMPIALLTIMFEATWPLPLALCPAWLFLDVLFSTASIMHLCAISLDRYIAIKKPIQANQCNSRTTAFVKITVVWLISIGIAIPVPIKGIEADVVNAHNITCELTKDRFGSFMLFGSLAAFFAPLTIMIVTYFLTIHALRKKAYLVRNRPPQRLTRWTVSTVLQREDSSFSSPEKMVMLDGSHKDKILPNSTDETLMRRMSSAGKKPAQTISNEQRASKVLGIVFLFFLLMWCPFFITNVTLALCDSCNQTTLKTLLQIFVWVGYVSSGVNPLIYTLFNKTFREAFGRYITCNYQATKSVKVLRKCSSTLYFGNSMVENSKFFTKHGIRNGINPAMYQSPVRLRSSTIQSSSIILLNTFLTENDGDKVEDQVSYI

[5] = molecular target: T1, Adrenergic receptor beta (Rattus norvegicus); remark: listed apart in the source
[6] = molecular target: T2, Serotonin 2 (5-HT2) receptor (Rattus norvegicus); remark: listed apart in the source
Rattus norvegicus [7] = assay: (§1) In vivo antagonism of histamine-induced ACTH release in the rat at 10 mg/kg (ip).; assay type: functional
In short: (§2)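 Male Sprague–Dawley rats (200–300 g) given compound in saline ip 1 h before saline or histamine (5 mg/kg ip); decapitated 10 min later, trunk blood serum assayed for ACTH by radioimmunoassay (pg/mL). Two-way ANOVA with Dunnett's and Student–Neuman–Keuls tests; value is % decrease of histamine-stimulated ACTH.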

Rattus norvegicus [8] = assay: In vivo noradrenergic responsiveness in the rat pineal gland at 10 mg/kg (ip) (single treatment); assay type: functional
In short: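 Male Sprague–Dawley rats kept in continuous light, given saline twice daily for 5 days, then a single 10 or 30 mg/kg ip dose on day 5. 1 h later, isoproterenol 2 μmol/kg in 0.1% ascorbic acid (or vehicle). Pineal removed 2.5 min after, perchloric acid extract, cAMP by radioimmunoassay; % change versus isoproterenol-stimulated controls.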

Rattus norvegicus [9] = assay: (§3) In vivo noradrenergic responsiveness in the rat pineal gland at 10 mg/kg (ip) (chronic treatment); assay type: functional
In short: (§4)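 Male Sprague–Dawley rats kept in continuous light, dosed ip twice daily for 5 days (nine injections). 1 h after last dose, isoproterenol 2 μmol/kg in 0.1% ascorbic acid (controls: vehicle); pineal removed 2.5 min later, perchloric acid extract assayed for cAMP by 125I radioimmunoassay. Expressed as % change from control isoproterenol-stimulated pmol cAMP/pineal.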

Mus musculus = assay: In vivo antagonism of reserpine-induced hypothermia in the mice; assay type: functional; conditions: for minimal effective dose: Mus musculus, read-out: MED
In short: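 Male mice pretreated 18 h earlier with reserpine 5.0 mg/kg sc; compounds in 0.25% Tween 80 in water given ip or po at 1, 3, 10, 30, 100 mg/kg. Rectal temperature read at 1, 2, 3 h post-dose; MED for reversing hypothermia from two-way ANOVA with Dunnett's comparison to control.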

Rattus norvegicus [10] = assay: In vivo noradrenergic responsiveness in the rat pineal gland at 10 mg/kg (ip) (single treatment); No significant effect; assay type: functional, organism-based; parameters: dose 10 mg/kg
Rattus norvegicus [11] = assay: In vivo noradrenergic responsiveness in the rat pineal gland at 10 mg/kg (ip) (chronic treatment); No significant effect; assay type: functional, organism-based; parameters: dose 10 mg/kg; in short: as §4
Rattus norvegicus [12] = assay: as §1; assay type: functional; remark: listed apart in the source
In short: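 Male Sprague–Dawley rats (200–300 g), 10 mg/kg in saline ip, 1 h before saline or histamine (5 mg/kg ip). Decapitated 10 min later; trunk-blood serum frozen at -60 °C, ACTH measured by radioimmunoassay (pg/mL). Two-way ANOVA with Dunnett's and Student–Neuman–Keuls tests; expressed as % decrease.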

Rattus norvegicus [13] = assay: as §3; assay type: functional; remark: listed apart in the source
In short: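 Male Sprague–Dawley rats under continuous light, injected ip twice daily for 5 days (nine injections) with 10 or 30 mg/kg. 1 h after last dose, isoproterenol 2 μmol/kg in 0.1% ascorbic acid (or vehicle). Pineal removed 2.5 min later, perchloric acid extract, cAMP by 125I radioimmunoassay; % change versus isoproterenol-stimulated controls.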

Rattus norvegicus [14] = assay: In vivo antagonism of histamine-induced ACTH release in the rodents at 10 mg/kg (ip); No significant effect; assay type: functional, organism-based; parameters: dose 10 mg/kg; in short: as §2

Sequence of Norepinephrine transporter (Q9WTR4 whole entry): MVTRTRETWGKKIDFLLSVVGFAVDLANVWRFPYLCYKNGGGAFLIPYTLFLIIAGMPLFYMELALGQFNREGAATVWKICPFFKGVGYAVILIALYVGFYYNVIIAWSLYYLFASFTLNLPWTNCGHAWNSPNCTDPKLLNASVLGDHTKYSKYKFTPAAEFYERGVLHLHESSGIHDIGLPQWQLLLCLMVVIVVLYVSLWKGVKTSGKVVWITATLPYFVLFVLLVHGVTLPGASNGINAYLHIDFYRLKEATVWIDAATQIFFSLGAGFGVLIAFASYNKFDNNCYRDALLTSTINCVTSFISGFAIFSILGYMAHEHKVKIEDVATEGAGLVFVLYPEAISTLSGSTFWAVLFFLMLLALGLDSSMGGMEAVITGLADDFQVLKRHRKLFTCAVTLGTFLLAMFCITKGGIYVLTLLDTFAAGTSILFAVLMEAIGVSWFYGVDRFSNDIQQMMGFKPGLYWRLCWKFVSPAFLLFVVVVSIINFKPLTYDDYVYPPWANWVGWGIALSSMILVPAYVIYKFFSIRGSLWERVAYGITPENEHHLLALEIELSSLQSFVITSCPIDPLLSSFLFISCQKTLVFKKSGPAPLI

## CN(C)CC(c1cccc(C(F)(F)F)c1)C1(O)CCCCC1 (centres undefined)
[1]
  IC50: 360 nM
[2]
  IC50: 1440 nM

## Cc1ccc(C(CN(C)C)C2(O)CCCCC2)cc1 (centres undefined)
[1]
  IC50: 530 nM
[2]
  IC50: 1540 nM

## COc1ccc(C(CN(C)C)C2(O)CCCCC2)cc1 (stereo in doubt; 4)
[3]
  Binding activity: 61.8 fM/mg
[4]
  Binding activity: 77.8 fM/mg
[5]
  Binding activity: 35 fM/mg
[6]
  Binding activity: 251 fM/mg

## COc1ccc(C(CN(C)C)C2(O)CCCCC2)cc1Br (centres undefined)
[1]
  IC50: 140 nM
Rattus norvegicus [7]
  Decrease: 34%
Rattus norvegicus [8]
  Change: -65%
[2]
  IC50: 200 nM
Rattus norvegicus [9]
  Change: -82%
Mus musculus
  minimal effective dose: 1 mg/kg

## COc1ccc(C(CN(C)C)C2(O)CCCCC2)cc1 (single isomer, unassigned; (+))
Rattus norvegicus [10]
  Change: inactive
Rattus norvegicus [11]
  Change: inactive

## CN(C)CC(c1ccc(O)cc1)C1(O)CCCCC1 (centres undefined) [DESVENLAFAXINE]
[1]
  IC50: 1160 nM

## COc1ccc(C(CN(C)C)C2(O)CCCCCC2)cc1 (centres undefined)
[1]
  IC50: 2070 nM
[2]
  IC50: 240 nM

## CN(C)CC(c1ccc(Br)cc1)C1(O)CCCCC1 (centres undefined)
[1]
  IC50: 210 nM
Rattus norvegicus [10]
  Change: inactive
Rattus norvegicus [7]
  Decrease: 43%
[2]
  IC50: 110 nM
Rattus norvegicus [11]
  Change: inactive
Mus musculus
  minimal effective dose: 1 mg/kg

## COc1cccc(C(CN(C)C)C2(O)CCCCC2)c1 (centres undefined)
[1]
  IC50: 620 nM
Rattus norvegicus [7]
  Decrease: 52%
Rattus norvegicus [8]
  Change: -79%
[2]
  IC50: 190 nM
Rattus norvegicus [9]
  Change: -81%
Mus musculus
  minimal effective dose: 3 mg/kg

## CN(C)CC(c1ccc(C(F)(F)F)cc1)C1(O)CCCC1 (centres undefined)
[1]
  IC50: 10400 nM
[2]
  IC50: 490 nM

## CN(C)CC(c1ccc(C(F)(F)F)cc1)C1(O)CCCCCC1 (centres undefined)
[1]
  IC50: 2400 nM
[2]
  IC50: 500 nM

## CN(C)CC(c1ccc(Cl)c(Cl)c1)C1(O)CCCCC1 (centres undefined)
[1]
  IC50: 70 nM
Rattus norvegicus [7]
  Decrease: 55%
Rattus norvegicus [8]
  Change: -51%
Rattus norvegicus [9]
  Change: -74%
Mus musculus
  minimal effective dose: 3 mg/kg

## COc1ccc(C(CN(C)C)C2(O)CCCC2)cc1 (centres undefined)
[1]
  IC50: 5800 nM
[2]
  IC50: 400 nM

## COc1cccc(C(CN(C)C)C2(O)CCCC2)c1 (centres undefined)
[1]
  IC50: > 10000 nM
[2]
  IC50: 680 nM

## CNCCCN1c2ccccc2CCc2ccccc21 [DESIPRAMINE]
Rattus norvegicus [10]
  Change: inactive
Rattus norvegicus [7]
  Decrease: 52%
Rattus norvegicus [9]
  Change: -81%
Mus musculus
  minimal effective dose: 0.4 mg/kg

## CN(C)CC(c1cccc(Br)c1)C1(O)CCCCC1 (centres undefined)
[1]
  IC50: 110 nM
Rattus norvegicus [10]
  Change: inactive
Rattus norvegicus [12]
  Decrease: 67%
[2]
  IC50: 230 nM
Rattus norvegicus [11]
  Change: inactive
Mus musculus
  minimal effective dose: 1 mg/kg

## CNCC(c1ccc(OC)cc1)C1(O)CCCCC1 (centres undefined) [N-DESMETHYLVENLAFAXINE CHLORIDE]
[1]
  IC50: 4700 nM
[2]
  IC50: 1600 nM

## CN(C)CC(c1ccccc1)C1(O)CCCCC1 (centres undefined)
[1]
  IC50: 1900 nM

## CN(C)CC(c1ccc(Cl)cc1)C1(O)CCCCC1 (centres undefined)
[1]
  IC50: 300 nM
[2]
  IC50: 180 nM

## COc1ccc(C(CN(C)C)C2(O)CCCCC2)cc1 (single isomer, unassigned; (-)) [VENLAFAXINE]
Rattus norvegicus [12]; 10 mg/kg
  Decrease: 37%
Rattus norvegicus [8]
  Change: -53%
Rattus norvegicus [13]
  Change: -51%
Mus musculus
  MED: 3 mg/kg

## COc1ccc(C(CN(C)C)C2(O)CCCCC2)cc1 (single isomer, unassigned; (+)) [VENLAFAXINE]
Rattus norvegicus [12]; 10 mg/kg
  Decrease: 54%
Mus musculus
  MED: 30 mg/kg

## COc1ccc(C(CN(C)C)C2(O)CCCCC2)cc1OC (centres undefined)
[1]
  IC50: 1380 nM
[2]
  IC50: 130 nM

## CN(C)CC(c1ccc(C(F)(F)F)cc1)C1(O)CCCCC1 (centres undefined)
[1]
  IC50: 2800 nM
[2]
  IC50: 400 nM

## CN(C)CC(c1ccc(Br)cc1)C1(O)CCC1 (centres undefined)
[1]
  IC50: 890 nM
[2]
  IC50: 580 nM

## CN(C)CC(c1cccc(Cl)c1)C1(O)CCCCC1 (centres undefined)
Rattus norvegicus [10]
  Change: inactive
Rattus norvegicus [14]
  Change: inactive
Rattus norvegicus [11]
  Change: inactive
Mus musculus
  minimal effective dose: 1 mg/kg

## COc1ccc(C(CN(C)C)C2(O)CCCCC2)cc1 (stereo in doubt; 4) [VENLAFAXINE]
Rattus norvegicus [7]
  Decrease: 26%
Rattus norvegicus [8]
  Change: -51%
Rattus norvegicus [9]
  Change: -43%
Mus musculus
  MED: 10 mg/kg
